Screening data as filed in PubChem.
MrgX1 ag – agonists of human MrgX1 receptor, primary screen, HEK293 cells, Fluo-4 calcium flux; Mas-related G-protein coupled receptor member X1 (Homo sapiens), Q96LB2; Fluo-4 calcium fluorescence, agonist mode; hits give high values; B-score at 10 µM; hit rate 0.44% among 310,000;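 active = calcium response B-score plate-corrected fluorescence ratio at least 3 library SD, with starting fluorescence B-score inside 5 SD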
Target sequence (Q96LB2 whole entry, looked up): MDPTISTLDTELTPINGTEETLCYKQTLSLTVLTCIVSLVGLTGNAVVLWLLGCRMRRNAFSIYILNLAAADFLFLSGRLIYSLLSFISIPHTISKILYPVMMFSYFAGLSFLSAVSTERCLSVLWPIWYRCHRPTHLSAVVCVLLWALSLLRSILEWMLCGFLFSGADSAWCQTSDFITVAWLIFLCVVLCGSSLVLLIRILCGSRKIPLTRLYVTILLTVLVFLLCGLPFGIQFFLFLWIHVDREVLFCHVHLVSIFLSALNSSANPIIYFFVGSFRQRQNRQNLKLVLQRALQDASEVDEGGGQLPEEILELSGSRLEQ
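Material: MrgX1-expressing HEK293 cells / Dosing: compound as first of three additions / Incubation: overnight seeding, then 1 h dark dye loading / Signal: Fluo-4 NW calcium fluorescence / Evaluation: B-scored fluorescence response ratio / Benchmarks: positive and negative control wells on each plate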
RGS4 act – RGS4 potentiators or activators, primary screen, cell-based, HEK293 M3R inducible RGS4, calcium flux. hit rate 0.92% among 310,000. carbachol calcium flux Fluo4; hits give low values. AID 463111, 2010. B-score at 10 µM;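 active = B-score of the integrated calcium signal more than 4 SD below the library mean, with starting fluorescence not abnormally high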;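 note: negative B-score means reduced calcium response which marks RGS4 activation or potentiation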
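Assay system: HEK293 FlpIn-TREx cells, stable M3R, doxycycline-inducible RGS4 / Probe or stimulus: carbachol, ECmax concentration / Times: overnight RGS4 induction, 30 min dye load 37 °C, 20 min compound RT / Signal: kinetic calcium fluorescence imaging with Fluo4-AM dye, 2 µM / Measure: Agonist-evoked peak-minus-minimum fluorescence over baseline, integrated ratio, B score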
RGS4 block – RGS4 inhibitors, primary screen, cell-based, HEK293 M3R inducible RGS4, calcium flux. Regulator of G-protein signaling 4 (Homo sapiens), P49798. Fluo-4 calcium flux; hits give high values; triggered by carbachol at its EC20. B-score at 10 µM. hit rate 0.45% among 310,000;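 active = B-score, a plate-corrected calcium signal, over three deviations above library mean, with baseline fluorescence within five deviations of library mean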;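 note: RGS4 expression induced by doxycycline in cells with stable M3 receptor; B-score is computed from the integrated fluorescence ratio over baseline after carbachol; higher B-score means a larger calcium signal and so more RGS4 inhibition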
Target sequence (P49798 whole entry, looked up): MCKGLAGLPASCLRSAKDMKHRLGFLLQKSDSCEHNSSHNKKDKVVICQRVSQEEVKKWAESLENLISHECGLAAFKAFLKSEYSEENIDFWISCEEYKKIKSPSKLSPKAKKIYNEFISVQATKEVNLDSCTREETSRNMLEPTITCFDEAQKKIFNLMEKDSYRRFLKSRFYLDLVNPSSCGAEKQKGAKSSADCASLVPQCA
MrgX1 PAM – positive allosteric modulators of MrgX1, primary screen, HEK293 cells, Fluo-4 calcium flux | B-score at 10 µM | Mas-related G-protein coupled receptor member X1 (Homo sapiens), Q96LB2 | FDSS; hits give high values | hit rate 0.63% among 310,000 | AID 588675, 2011;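 active = plate-corrected calcium response at least 3 library SD above typical, normal starting fluorescence, not activating the receptor alone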;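 note: compound read alongside a low EC10 to EC30 dose of BAM8-22 agonist; peak minus trough fluorescence over baseline measured at the second addition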
MrgX1 antagonist – antagonists of human MrgX1 receptor, primary screen, HEK293 cells, Fluo-4 calcium flux | Mas-related G-protein coupled receptor member X1 (Homo sapiens), Q96LB2 | BAM8-22 antagonism; hits give low values | B-score at 10 µM | hit rate 1.3% among 310,000;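 active = calcium-response B-score plate-corrected more than 3 library SD below zero, starting fluorescence within 5 deviations, no agonist response on first addition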;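 note: peak minus trough fluorescence over baseline after final BAM8-22 challenge near maximal dose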
RGS4 block valid – enhanced carbachol calcium response, M3R/RGS4 cells, RGS4 inhibitor project, cell-based, validation screen, HEK293 M3R/RGS4, calcium flux | calcium response, % at 10 µM | carbachol calcium Fluo-4 fluorescence; carbachol added at its EC20; 0 = buffer wells, 100 = carbachol control | shares compounds with RGS4 block | hit rate 65% among 1,700;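 active = duplicate-averaged calcium response above the buffer-only control mean plus 5 SD of those controls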;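 note: integrated fluorescence ratio F max minus min over baseline F0; higher response in RGS4-induced cells means RGS4 inhibition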
RGS4 uninduced – carbachol calcium response in non-induced M3R cells, confirmation, counter-screen for RGS4 inhibitor project, cell-based, HEK293 M3R. AID 493000, 2010. carbachol calcium Fluo-4; submaximal (EC20) carbachol stimulus; buffer wells 0%, carbachol control wells 100%. activity (percent), % at 10 µM. shares compounds with RGS4 block. hit rate 20% among 1,900; call rule not given here;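 note: RGS4 induction absent so cells express M3R without RGS4; higher means more calcium signal and flags a non-specific hit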
M3R basal Ca ctr – second RGS4 inhibitor counter-screen in uninduced cells lacking carbachol; shares compounds with RGS4 block; calcium response (agonist-mode artifact), % at 10 µM; AID 493001; HEK293 M3R/RGS4 non-induced, Fluo-4 calcium, no carbachol; normalised: buffer wells 0%, carbachol wells 100%; hit rate 22% among 1,900;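 active = duplicate-averaged calcium rise in uninduced cells above buffer wells' mean plus 5 SD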
* marks the source's active call; other numbers are inactive results; i = inactive; nt = no result given. Shown are actives, neighbours in structure and some others; about 3.5% of the full set was active somewhere.

SMILES	MrgX1 ag	RGS4 act	RGS4 block	MrgX1 PAM	MrgX1 antagonist	RGS4 block valid	RGS4 uninduced	M3R basal Ca ctr
O=C(/C(=C/O)N=Nc1ccccc1)c1ccc(Cl)cc1	i	i	8.7*	i	i	64%*	78%*	i
O=C(OC[C@H]1O[C@@H](OC(=O)c2cc(O)c(O)c(OC(=O)c3cc(O)c(O)c(O)c3)c2)[C@H](OC(=O)c2cc(O)c(O)c(OC(=O)c3cc(O)c(O)c(O)c3)c2)[C@@H](OC(=O)c2cc(O)c(O)c(OC(=O)c3cc(O)c(O)c(O)c3)c2)[C@@H]1OC(=O)c1cc(O)c(O)c(OC(=O)c2cc(O)c(O)c(O)c2)c1)c1cc(O)c(O)c(OC(=O)c2cc(O)c(O)c(O)c2)c1	i	nt	nt	i	i	nt	nt	nt
COC(=O)c1c(-c2cccc(C)c2)csc1NC(=O)C1CCCO1 (centres undefined)	i	i	i	i	i	nt	nt	nt
O=C(NC1=NCCS1)c1ccccc1OCc1ccccc1Cl	i	i	i	i	i	nt	nt	nt
O=C1N/C(=N\S(=O)(=O)c2ccccc2)S/C1=C\c1cc([N+](=O)[O-])ccc1O	i	i	i	i	i	nt	nt	nt
Nc1c(C(=O)c2ccc(Cl)cc2)sc2c1c(=O)[nH]c(=O)n2-c1ccccc1	i	i	5.2*	i	i	38%*	i	26%*
COc1ccc(CN2CCNC(=O)C2CC(=O)N2CCCO2)c(OC)c1 (centres undefined)	i	i	i	i	i	nt	nt	nt
CCOC(=O)[C@@H]1[C@H]2COc3cc(OC)ccc3[C@H]2N2C(=O)N(c3cccc(Cl)c3)C(=O)[C@]12C	i	i	i	i	i	i	i	i
C/C(=N\O)C(C)(C)Nc1ccc(F)cc1	i	i	i	i	i	nt	nt	nt
O=C(Nc1ccc2c(c1)OCCO2)c1cccnc1Oc1ccccc1	i	i	4.7*	i	i	5.5%*	i	i
O=S(=O)(Nc1ccc(S(=O)(=O)Nc2nccs2)cc1)c1ccc2c(c1)OCCO2	i	i	i	i	i	i	i	i
O=c1[nH][nH]c(-c2ccccc2O)c1C(C[N+](=O)[O-])c1ccc(Br)cc1 (centres undefined)	i	i	15*	i	i	32%*	36%*	20%*
O=c1[nH][nH]c(-c2ccccc2O)c1C(C[N+](=O)[O-])c1cccc(Cl)c1 (centres undefined)	i	i	i	i	i	nt	nt	nt
Cc1cc(N)n2ncc(-c3ccc(Cl)cc3)c2n1	i	i	5.1*	i	i	17%*	i	i
Cc1c(Cl)cccc1NC(=O)Cn1c(-c2ccc(F)cc2)noc1=O	i	i	i	i	i	nt	nt	nt
Cc1cccc(Nc2nc(N3CCCC3)nc(N3CCCC3)n2)c1	i	i	i	i	i	i	i	i
Cn1c2ccccc2c2cnn(CC(=O)N3CCCCC3)c(=O)c21	i	i	i	i	i	nt	nt	nt
O=C1C(Cl)=C(N2CCC(C(=O)O)CC2)C(=O)c2ccccc21	i	i	8.8*	15*	i	39%*	i	i
Cc1cc(Cl)ccc1OCCCC(=O)N/N=C/c1cccc([N+](=O)[O-])c1	i	i	i	i	i	nt	nt	nt
Cc1onc(-c2ccccc2)c1NC(=O)N(CCC#N)Cc1ccccc1	i	i	6.3*	i	i	i	i	i
N#Cc1c(-c2ccco2)cc(-c2ccc(F)cc2)nc1N	i	i	6.3*	i	i	7.0%*	i	24%*
CC(C)Oc1ccc(C2CC(=O)N(c3cccc(Br)c3)C2=O)cc1 (centres undefined)	i	i	i	i	i	nt	nt	nt
COC(=O)/C(=C/Nc1ccccc1)[N+](=O)[O-]	i	i	i	i	i	nt	nt	nt
O=C(COc1coc(CN2CCc3ccccc32)cc1=O)Nc1ccc([N+](=O)[O-])cc1	i	i	i	i	i	nt	nt	nt
COC(=O)C1=C(CS(=O)(=O)c2ccccc2)NC(=O)NC1c1ccc(OC)c(OC)c1 (centres undefined)	i	i	i	i	i	i	i	i
SMILES	MrgX1 ag	RGS4 act	RGS4 block	MrgX1 PAM	MrgX1 antagonist	RGS4 block valid	RGS4 uninduced	M3R basal Ca ctr
Cn1cc(Cl)c(C(=O)NNC(=S)NC2CCCCC2)n1	i	i	15*	i	i	39%*	50%*	i
CCN(CC)CCN(Cc1cc2cc3c(cc2[nH]c1=O)OCCO3)C(=S)NCCCOC	i	i	i	i	i	i	i	i
CC(=O)c1ccc(-n2c(=O)[nH]c(=O)c3c(N)c(C(=O)c4ccc(Cl)cc4)sc32)cc1	i	i	i	i	i	nt	i	i
O=C1COc2ccc(C(=O)CCl)cc2N1	i	i	13*	i	i	66%*	58%*	9.5%*
Cc1ccc(C(=O)Nc2ncccc2S(=O)(=O)c2ccccc2)cc1	i	i	i	i	i	nt	nt	nt
CN(C)C1=NCCN1CCc1ccccc1	i	nt	nt	i	i	nt	nt	nt
O=C(CN1C(=O)C2C3CC(C(Br)C3Br)C2C1=O)Nc1ccc(C(=O)O)cc1 (centres undefined)	i	i	i	i	i	nt	nt	nt
Cn1c(OCc2ccco2)nc2c1c(=O)n(Cc1ccc(Cl)c(Cl)c1)c(=O)n2C	i	i	5.9*	i	i	6.5%*	i	i
Cc1cc(C)cc(N(CC(=O)NC(C)(C)C)C(=O)CCC(=O)Nc2nccs2)c1	i	i	i	i	i	nt	nt	nt
Oc1nc(Nc2cccc(Cl)c2)sc1/C=C1\C=Nc2ccccc21	i	i	i	i	i	nt	nt	nt
COCCNC(=O)CSc1nc2scc(-c3ccccc3)c2c(=O)[nH]1	i	i	i	i	i	nt	nt	nt
COCCCNC(=S)N(CCCO)Cc1cc2cc3c(cc2[nH]c1=O)OCO3	i	i	i	i	i	nt	i	i
COc1ccc(CCNC(=O)CCC2COc3ccccc3O2)cc1OC (centres undefined)	i	i	i	i	i	i	i	i
CCC(CC)C1=NN2C(=N)/C(=C/c3ccc(OC(=O)c4ccco4)cc3)C(=O)N=C2S1	i	i	i	i	i	nt	nt	nt
